We go through 25 compounds from PubChem BioAssay AID540281 (Sanford-Burnham Center for Chemical Genomics, 2011).

Structures are written as SMILES. In all, about 2,500 compounds went through this assay and about 1,500 (60%) were called active.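 Rule for the calls: active = inhibition of at least 30% at 20 µM; inactive = the rest.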 So high a share suggests a set chosen from earlier hits. Not all results are given here.

Sequence of Carboxy-terminal domain RNA polymerase II polypeptide A small phosphatase 1 (Homo sapiens) (Q9GZU7 76-261 limits assumed): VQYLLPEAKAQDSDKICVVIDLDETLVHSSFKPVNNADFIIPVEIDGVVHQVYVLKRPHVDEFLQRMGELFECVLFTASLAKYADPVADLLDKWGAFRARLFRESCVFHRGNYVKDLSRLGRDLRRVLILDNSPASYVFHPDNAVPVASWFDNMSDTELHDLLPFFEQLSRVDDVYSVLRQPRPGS

The experiment has as its target Carboxy-terminal domain RNA polymerase II polypeptide A small phosphatase 1 (Homo sapiens) (UniProt Q9GZU7). In words: Scp-1 phosphatase inhibitors, retest, confirmation, biochemical, colorimetric, single concentration (AID 540281).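 Note: plate controls were DMSO with enzyme for no effect and buffer wells lacking enzyme for full effect.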 The note with it: recombinant SCP-1 catalytic domain, phosphate release, malachite green absorbance; at 20 µM; hits give high values. A digest of the protocol: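 Material – human SCP-1 phosphatase catalytic domain, residues 76-261 · Buffer or medium – Tris acetate buffer pH 5.5 with 10 mM MgCl2 and Tween-20 · Reagent – Phosphorylated 17-mer peptide as phosphatase substrate · Compound dosing – single 20 µM final compound concentration, 1.0% DMSO · Incubation – 45 min phosphatase reaction at RT · Technique – Phosphate-release colorimetry, 630 nm absorbance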
As a reminder, the inhibition is the drop in the measured response relative to a control, in per cent. As for `O=C(Nc1cc(S(=O)(=O)N2CCCCC2)ccc1Cl)C1COc2ccccc2O1` (stereo not given), the inhibition is 65.1% (active).
On to `CC1=NNC(=O)C1CCC(=O)N/N=C\c1cccc(Cl)c1` (stereo not given), for which the inhibition is -18.8% (inactive).
With `CN(CC(=O)Nc1cccc(F)c1)C(=O)C1CC(=O)N(CCc2ccccc2)C1` (stereo not given), the inhibition is -11.8% (inactive).
To `CN(c1ccccc1)S(=O)(=O)c1ccc(Cl)c(C(=O)OCC(=O)NCc2ccco2)c1` belongs 56.5% (active); to `Nn1cnnc1N/N=C/c1cc([N+](=O)[O-])c(Cl)cc1Cl`, 86.2% (active).
With `Cc1c([N+](=O)[O-])c(N)nn1C`, the inhibition is 3.58% (inactive).
Consider `N#Cc1c(-c2cccs2)nc(SCC(=O)c2ccc(Br)cc2)[nH]c1=O`, for which the inhibition was 78.5% (active).
For the compound `COc1cccc2sc(N(CCCN(C)C)C(=O)C(c3ccccc3)c3ccccc3)nc12`, the inhibition was -18.8% (inactive).
Regarding `O=C(N/N=C/c1ccco1)c1ccc(C(=O)N/N=C/c2ccco2)o1`, the inhibition was 56.8% (active).
To `C[n+]1ccc(C(=O)NCc2ccccc2)cc1` belongs 80.1% (active).
Next, `CS(=O)(=O)C1=NN2C(=N)/C(=C\c3ccc(OCCOc4ccccc4)cc3)C(=O)N=C2S1`: 72% (active); `O=C(O)c1ccc(N/N=C/c2ccc3ncccc3c2)cc1`: 39.7% (active).
Next, `O=C(CCC(=O)N/N=C/c1ccc(Br)o1)N/N=C/c1ccc(Br)o1`: 40.3% (active); `CCOc1ccc2nc(N(CCCN(C)C)C(=O)c3ccc(C(=O)c4ccccc4)cc3)sc2c1`: -4.94% (inactive).
In the case of `O=[N+]([O-])c1cc(S(=O)(=O)Nc2cccc(Cl)c2)ccc1N=Nc1c(O)[nH]c2ccccc12`, the inhibition was 8.78% (inactive).
To `COc1cccc(NC(C)=[N+](C)CCNS(=O)(=O)c2ccc(Cl)cc2)c1` belongs 92.4% (active); to `O=C(Nc1cccc(F)c1)[C@@H]1CCCN1`, 0.82% (inactive).
As for `Cn1c(N)c(C(=O)COC(=O)c2ccc3ccccc3c2)c(=O)n(C)c1=O`, the inhibition is -18.1% (inactive).
Take `O=C(COC(=O)c1cnc(Cl)c(Cl)c1)NCc1ccco1`: the inhibition is 44.4% (active).
To `N/C(=N\OC(=O)N1c2ccccc2Sc2ccccc21)c1ccc(Br)cc1` belongs 46.1% (active); to `O=C(CN1CCN(c2ccc(Cl)cc2)CC1)c1ccccc1`, -15.3% (inactive).
Next, `COc1ccc(NC(=O)N(C)C[C@H]2Oc3ccc(NC(=O)C4CC4)cc3C(=O)N([C@H](C)CO)C[C@@H]2C)cc1`: 2.35% (inactive); `O=C(c1cc2c(s1)CCC2)N1CCN(c2ccccc2)CC1`: 31.4% (active).
To `ON=C1/C(=N\O)CC2(C/C1=N/O)OCCO2` belongs 36.9% (active); to `C[C@H](CO)N1C[C@H](C)[C@H](CN(C)C(=O)Nc2ccc(C(F)(F)F)cc2)Oc2c(NC(=O)c3ccncc3)cccc2C1=O`, 44.3% (active).
